Source: PubChem BioAssay
Granule exo inh = blocks lytic granule exocytosis. TALL-104 LAMP-1 surface exposure, flow cytometry; cells stimulated with thapsigargin and PMA. inhibition, % at 10 µM. 360,000 compounds, 0.66% hits. AID 651702;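 active means inhibition above about 55%, limit read from the data; inconclusive means no clear call, values can overlap the other calls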
Apaf-1 inh = blocks human Apaf-1 apoptosome activity; O14727; reconstituted apoptosome caspase-3 activity, DEVD-Rh110 fluorescence; inhibition, % at 20 µM; 330,000 compounds, 0.71% hits; AID 489030; active means inhibition of at least 40% at 20 µM
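Material: cell-free apoptosome with Apaf-1, procaspase-3 and caspase-9; Buffer or medium: Hepes pH 7.5 with detergent and BSA; Reagent: cytochrome c trigger plus (Z-DEVD)2-Rh110 caspase-3 substrate; Times: compound with Apaf-1, dATP, procaspase-3 30 min, then 50 min reaction, room temperature; Technique: Rh110 fluorescence intensity.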
MPTP block = permeability transition pore inhibition; 360,000 compounds, 1.4% hits; inhibition, % at 10 µM; isolated mouse mitochondria, Ca2+ swelling absorbance, 30 min;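 active means inhibition of 50% or more, scaled per plate between neutral and stimulator controls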
hiPSC survival = increases survival of single human iPS cells | survival enhancement, % at 20 µM | hiPSC single-cell survival, ATPlite luminescence; 100% = ROCK inhibitor wells, 0% = DMSO | 360,000 compounds, 0.044% hits; in the data active means survival enhancement above about 18%;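 further: cells exposed to compounds for 16 hours before the ATP read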
UBC13 polyUb = human UBC13 polyubiquitination inhibition. P61088. UBC13 polyubiquitin chain formation, TR-FRET. inhibition, % at 20 µM. 330,000 compounds, 0.47% hits; in the data active means inhibition above about 45%, passing the limit was not always enough; inconclusive means no clear call, values can overlap the other calls
MIN6 prolif = inducers of beta-cell replication in MIN6 cells; AID 2380; proliferation, % at 10 µM; 330,000 compounds, 0.29% hits; MIN6 cells proliferation, ATPlite luminescence, 48 h; cells starved in 0.2% serum; 100% = growth in 10% serum;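 active means compounds whose signal lies at least 3.5 SD above the mean of all wells on their plate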
Casp3 UBC13 ctr = counter-screen for UBC13 inhibitors: human caspase-3 inhibition; 1,400 compounds, 4% hits; Recombinant caspase-3, Caspase-Glo 3/7 luminescence, 60 min; shares compounds with UBC13 polyUb; inhibition, % at 20 µM; AID 488856;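 active means mean inhibition across replicates above about 26%, limit read from the data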
UBC13 confirm = confirmation of human UBC13 polyubiquitin inhibitors | shares compounds with UBC13 polyUb | UBC13 polyubiquitination, TR-FRET, biochemical | inhibition, % at 10 µM | 1,400 compounds, 68% hits; in the data active means inhibition above about 45%; inconclusive means no clear call, values can overlap the other calls
Apaf-1 inh conf2 = confirmation of Apaf-1 inhibitors; inhibition, % at 20 µM; 1,800 compounds, 25% hits; shares compounds with Apaf-1 inh; reconstituted apoptosome, caspase-3 DEVD-Rh110 fluorescence; AID 504614;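 active means mean inhibition of at least 40% at 20 µM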
Rh110 quench = Rh110 signal interference in Apaf-1 inhibitor counter-screen; shares compounds with Apaf-1 inh; AID 504615; 1,800 tested, under 10 active; activation (fluorescence interference), % at 20 µM; Rh110 fluorescence interference, quenched caspase reaction;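 active means signal rise of 40% or more at 20 µM, treated as a fluorescence artifact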
Fluor interf inh = Apaf-1 inhibitor counter-screen fluorescence artifact | shares compounds with Apaf-1 inh | fluorescence interference counterscreen, Apaf-1 assay format | IC50, µM | 460 tested, under 10 active; call rule not given here
MPTP counter = mitochondrial membrane potential, counter-screen | AID 624504 | isolated mitochondria, Rhodamine 123 fluorescence | shares compounds with MPTP block | inhibition, % at 10 µM | 5,000 compounds, 78% hits; in the data active means inhibition above about 22%
MPTP abs DR = MPTP inhibition, dose response swelling confirmation; AID 651561; isolated mitochondria swelling, absorbance; 780 compounds, 58% hits; shares compounds with MPTP block; IC50, µM; in the data active means IC50 below about 20 µM
MPTP counter DR = active in counter-screen for permeability transition pore inhibitors | shares compounds with MPTP block | isolated mitochondria counterscreen, fluorescence read-out | IC50, µM | 780 compounds, 49% hits | AID 651564; in the data active means IC50 below about 80 µM
Granule exo CP1 = lytic granule exocytosis inhibition. 1,500 compounds, 11% hits. shares compounds with Granule exo inh. AID 651954. inhibition, % at 10 µM. TALL-104 cells, LAMP-1 externalization, flow cytometry; stimulated with PMA plus thapsigargin; in the data active means inhibition above about 60%
Of the large screens only hits and unclear results are named; the others gave an inactive call (follow-up assays come after a bar, where shown); ! = not active in a repeat. Hits are enriched below; roughly 3% of the tested compounds scored in any of these assays.

CCOC(=O)CN1C(=O)CC(c2ccc([N+](=O)[O-])cc2)C1=O (configuration not stated)	none
CCSc1nnc(NC(=O)CCNS(=O)(=O)c2ccccc2F)s1	none
COc1cccc(CCC2C(=O)CCCC2=O)c1	none (no result: Apaf-1 inh, UBC13 polyUb, MIN6 prolif)
COC(=O)[C@H](Cc1ccccc1)NC(=O)O[C@@H]1C(=O)c2cc(OC)ccc2O[C@H]1c1ccc(OC)c(Br)c1	none (no result: Granule exo inh, MPTP block, hiPSC survival)
O=C(NCc1ccncc1)[C@@H]1CCCN1C(=O)[C@@H]1CCCN1C(=O)c1ccccc1Cl	none (no result: Apaf-1 inh, UBC13 polyUb, MIN6 prolif)
O=C1c2cccc3cccc(c23)C(=O)N1CC1CCN(CC(O)COCc2ccc3c(c2)OCO3)CC1 (configuration not stated)	MPTP block 55.6, UBC13 polyUb 94.6 | Casp3 UBC13 ctr inactive | UBC13 confirm 102.8 | MPTP counter inactive | MPTP abs DR 9.6 | MPTP counter DR 26.4
CCc1noc(C)c1C(=O)NCCc1ccccc1	none
C=CCC[C@H](Cc1ccc(F)cc1)C(=O)OC[C@H]1CCCN1C(=O)[C@@H](CC=C)CC(=O)NCCO	none
CCOC(=O)C1=C(COCCN)NC(C)=C(C(=O)OC)C1c1ccccc1Cl (configuration not stated)	Apaf-1 inh 48.8!, MPTP block 98.7, UBC13 polyUb 61.0! | Casp3 UBC13 ctr inactive | UBC13 confirm inactive | Apaf-1 inh conf2 inactive | Rh110 quench inactive | MPTP counter inactive | MPTP abs DR 3.98 | MPTP counter DR 72.5!
NC(N)=NCCCC(NC(=O)c1ccccc1)C(=O)Nc1ccc2ccccc2c1 (configuration not stated)	MPTP block 81.2, UBC13 polyUb 48.4 | Casp3 UBC13 ctr inactive | UBC13 confirm inactive | MPTP counter inactive | MPTP abs DR 8.71 | MPTP counter DR inactive
Cn1cncc1C#Cc1c(-c2ccc(S(C)(=O)=O)cc2)sc2ccccc12	Granule exo inh 102.9, UBC13 polyUb 68.9 | Casp3 UBC13 ctr inactive | UBC13 confirm 49.7 | Granule exo CP1 97.0
NC1=NC[C@H](c2ccccc2)N1CCCCC1CCCCC1	MPTP block 81.2, UBC13 polyUb 78.6 | Casp3 UBC13 ctr inactive | UBC13 confirm 72.2 | MPTP counter 37.0
CN1CCN(CCCN2c3ccccc3Sc3ccc(C(F)(F)F)cc32)CC1	Apaf-1 inh 54.1, MPTP block 90.8!, UBC13 polyUb 90.4 | Casp3 UBC13 ctr inactive | UBC13 confirm 97.9 | Apaf-1 inh conf2 inactive | Rh110 quench inactive | MPTP counter inactive | MPTP abs DR 4.21 | MPTP counter DR inactive
Cc1cc(C(=O)N/N=C/c2cc(Br)c(Br)o2)n[nH]1	none
Cc1ccc(S(=O)(=O)N2CCN(C(=O)c3cc(S(=O)(=O)N4CCOCC4)c(Cl)cc3Cl)CC2)cc1	none (no result: Apaf-1 inh, UBC13 polyUb, MIN6 prolif)
Fc1cccc(Cc2c(-c3cccc(Cl)c3)nc3c(Cl)cc(C(F)(F)F)cn23)c1	none (no result: Apaf-1 inh, UBC13 polyUb, MIN6 prolif)
CC[C@@]1(c2ccccc2OC)ON(c2ccccc2C(F)(F)F)C1=O	none
Cc1ccc(Nc2nc(NCc3ccco3)c3ccccc3n2)cc1	Granule exo inh 69.3, MPTP block 93.4, UBC13 polyUb 51.1 | Casp3 UBC13 ctr inactive | UBC13 confirm 93.3 | MPTP counter 89.0 | Granule exo CP1 66.8
O=C(c1ccc2c(c1)[nH]c(=S)n1c3ccccc3nc21)N1CCN(c2ncccn2)CC1	UBC13 polyUb inconclusive
CN1Cc2c(N3CCOCC3)nc3sc(C(=O)c4ccc(Br)cc4)c(N)c3c2CC1(C)C	Granule exo inh 60.9, Apaf-1 inh 56.4, UBC13 polyUb 51.1 | Casp3 UBC13 ctr inactive | UBC13 confirm 84.6 | Apaf-1 inh conf2 62.0 | Rh110 quench inactive | Fluor interf inh inactive | Granule exo CP1 75.5
CCOc1ccc2nc(N(CCCN(C)C)C(=O)c3ccc(S(=O)(=O)N4CCc5ccccc5C4)cc3)sc2c1	Granule exo inh 67.7, UBC13 polyUb 84.4 | Casp3 UBC13 ctr inactive | UBC13 confirm 115.1 | Granule exo CP1 83.5
Cc1c(CCOC(=O)CC23CC4CC(CC(C)(C4)C2)C3)sc[n+]1CC(=O)c1ccccc1	Granule exo inh 96.7, MPTP block 68.0, UBC13 polyUb 63.3 | Casp3 UBC13 ctr inactive | UBC13 confirm 51.6 | MPTP counter 23.9
O=C(Nc1ccc(F)cc1)c1cc(Cl)sc1Cl	none
COc1ccc(NC(=O)C2(C)Cc3c(-c4ccc(C(N)=O)cc4)ccnc3O2)cn1 (configuration not stated)	none (no result: Apaf-1 inh, UBC13 polyUb, MIN6 prolif)
CC(C)(C)CN1CCNC[C@H]1Cc1cccc2ccccc12	MPTP block 55.1, UBC13 polyUb 46.8 | Casp3 UBC13 ctr inactive | UBC13 confirm inactive | MPTP counter inactive | MPTP abs DR 7.13 | MPTP counter DR 66.3
CC[C@H](C)Cc1cn([C@@H](CCCCN)C(=O)NCCCCCCCCCCC(=O)N2CCNCC2)nn1	Apaf-1 inh 45.6, MPTP block 89.1, UBC13 polyUb 47.0 | Casp3 UBC13 ctr inactive | UBC13 confirm 45.0 | Apaf-1 inh conf2 inactive | Rh110 quench inactive | MPTP counter inactive
CN(C)CCCOc1ccc2c(c1)Sc1ccccc1CC2=O	none
CCCCNc1c(-c2ccc(OC)c(Sc3ccc(OC)cc3)c2)nc2ccccn12	none
CC1CCN(CCCNC(=O)c2ccc3c(=O)n(Cc4ccc(Cl)cc4)c(=S)[nH]c3c2)CC1	Granule exo inh 70.7, MPTP block 95.2, UBC13 polyUb 52.9 | Casp3 UBC13 ctr inactive | UBC13 confirm 73.1 | MPTP counter inactive | Granule exo CP1 inactive
C=CCNC(=O)CSc1ncc2c(n1)-c1c(csc1SC)CC2	none
Oc1ccccc1Nc1nc(NCc2ccccc2)c2ccccc2n1	Granule exo inh 67.8, UBC13 polyUb 50.0 | Casp3 UBC13 ctr inactive | UBC13 confirm 49.2 | Granule exo CP1 66.2
